The source of these data is article PMC11807182 (Scientific Reports, 2025).

Series [1] has as its system S. mansoni adult worms. The conditions noted are these: read-out: EC50 for S. mansoni adult worms; cited from earlier work.
The test system of series [2] is Caenorhabditis elegans. Nature of the series: Lethal toxicity assay in C. elegans. It counts as in vivo. The conditions noted are these: L4-stage larvae, Bristol N2 strain, 24 h, 21 °C. In short, it runs like this: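 C. elegans Bristol N2 was grown on NGM plates seeded with E. coli OP50. Synchronized L4 larvae, 60/well in M9 medium, were exposed to test compound starting at 1,000 µM, with ivermectin reference and 1% DMSO negative control. Viability was scored by movement after 24 h at 21 °C. Triplicate; LD50 from sigmoidal dose-response curves.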

For series [3], the system named is Schistosoma mansoni adult worms. Nature of the series: In vitro assay with adult S. mansoni. It is filed as cell-based. The conditions noted are these: concentrations starting from 50 µM, up to 72 h. In short, it runs like this:
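S. mansoni (Belo Horizonte strain) adults were perfused from the hepatic portal vein of Swiss mice 49 days post-infection. One worm pair/well in RPMI 1640 with 10% FBS, penicillin and streptomycin; test compound starting at 50 µM, with praziquantel, metal salts and 1% DMSO controls; 37 °C, 5% CO₂, up to 72 h. Viability by inverted microscope at 0, 24, 48 and 72 h; death meant no movement ≥1 min after gentle stimulation. Triplicate; EC50 by sigmoidal fit.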

The test system of series [4] is Angiostrongylus cantonensis L1 larvae. Nature of the series: In vitro assay with A. cantonensis L1 larvae. The conditions noted are these: for activity against A. cantonensis: L1 larvae, concentrations starting from 50 µM, 24 h. It counts as cell-based. A digest of the protocol:
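A. cantonensis (NPDN-AC strain, cycled through B. glabrata and Wistar rats) L1 larvae were recovered from rat feces by the Rugai technique and washed in RPMI 1640 with antibiotics. About 100 larvae/well were exposed to test compound starting at 50 µM at 21 °C, with drug-free medium, metal salt and 1% DMSO controls. Viability was checked microscopically at 0 and 24 h; efficacy meant ≥60% larvae immobile.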

For 2-oxopopulifolic acid methyl ester, in series [1], the EC50 was 50 µM. Regarding `CC1=CC(=O)CC2[C@]1(C)CC[C@@H](C)[C@]2(C)CCC(C)CC(=O)O` (some centres unmarked) [2-oxopopulifolic acid], the EC50 in series [1] was 50 µM. As to `O=C1C(=O)c2cccnc2-c2ncccc21.O=C1C(=O)c2cccnc2-c2ncccc21.[Ag+].[O-][Cl+3]([O-])([O-])[O-]` [Ag-phendione, [Ag(phendione)2](ClO4)], the “C. elegans LD50” value in series [2] worked out at 167 µM.

Turning to `O=[N+]([O-])[O-].[Ag+]` [AgNO₃], the antischistosomal activity result in series [3] is listed as “no antischistosomal activity”. In addition, the “activity against A. cantonensis” value in series [4] was “no activity”.

Take `O.O.O.O.O.O.O.O.O=C1C(=O)c2cccnc2-c2ncccc21.O=C1C(=O)c2cccnc2-c2ncccc21.O=C1C(=O)c2cccnc2-c2ncccc21.[Cu+2].[O-][Cl+3]([O-])([O-])[O-].[O-][Cl+3]([O-])([O-])[O-]` [Cu-phendione, [Cu(phendione)3](ClO4)2·8H2O]: in series [2], the “C. elegans LD50” value is given as 280 µM. As for `O.O.O.O.O.O=S(=O)([O-])[O-].[Cu+2]` [CuSO₄·5 H₂O], the antischistosomal activity result in series [3] was “no antischistosomal activity”. Moreover, the “activity against A. cantonensis” value in series [4] is recorded as “no activity”. Regarding `O=C1C(=O)c2cccnc2-c2ncccc21` [Phendione, 1,10-phenanthroline-5,6-dione], the “larval motility compared to the control group” value in series [4] (A. cantonensis L1 larvae) is “significantly reduced”. In addition, the “C. elegans LD50” value in series [2] came to 719 µM.

Take `Cc1ccc(C(C)C)cc1O` [carvacrol]: the half-maximal effective concentration (EC50) in series [1] was 56.8 µM. For the molecule `CC(=O)Oc1cc(C(C)C)ccc1C` [carvacryl acetate], the EC50 in series [1] is 42.2 µM.

In the case of `C=C1C(=O)O[C@@H]2/C=C(\CO)CC/C=C(\C)C[C@H](OC(=O)C(=C)[C@@H](O)CO)[C@@H]12` [cnicin], the EC50 in series [1] was 50 µM.

Turning to `O=c1c(O)c(-c2ccc(O)cc2)oc2cc(O)cc(O)c12` [kaempferol], the EC50 in series [1] was 81.8 µM. For `C/C=C/c1cc(OC)c2c(c1)[C@H](C)[C@@H](c1ccc(O)c(OC)c1)O2` [licarin A], the EC50 in series [1] is 30 µM. As to `C=CC(C)(C)c1cc(/C=C/C(=O)c2ccc(O)cc2)c(OC)cc1O` [licochalcone A], the EC50 in series [1] was 50 µM. For Ivermectin, in series [2], the “C. elegans LD50” value was determined as 4.1 µM.
